Laboratory results as given in article PMC2413043 (The Journal of Experimental Medicine, 2008).
Entries after “also recorded” stand apart in the source; their conditions may differ.

Tests used:
NOS2 [1] = assay: NOS2 protein levels by immunoblot in RAW cells; assay type: cell-based, mouse; settings: RAW cells
In short: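 RAW 264.7 cells were handled in two ways. For agonist response, cells were exposed to the TLR agonists PGN, poly(I:C), LPS or E. coli for 16 h, with or without TSA. For TSA dose-response, cells were pretreated with increasing TSA for 1 h, then given LPS 100 ng/ml for 6 h, with ERα as the blot control. In both, lysates were immunoblotted for NOS2.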

COX-2 and CXCL2 [2] = assay: COX-2 and CXCL2 expression by RT-PCR in RAW cells; assay type: cell-based, mouse; settings: LPS and TSA, Fig. 1 H and Fig. S1
In short: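 RAW 264.7 cells grown in DME with 10% FBS and penicillin/streptomycin. Cells exposed to LPS, TSA or both for 4 h, then assessed for COX-2 and CXCL2 expression by RT-PCR.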

NF-κB pathway = assay: LPS activation of the NF-κB pathway; assay type: cell-based; settings: Fig. S2
ERK1/2 = assay: Phosphorylation of ERK1/2 by immunoblot in RAW cells; assay type: cell-based, mouse; settings: RAW cells pretreated 30 ng/ml TSA 1 h, 100 ng/ml LPS 30 min
In short: (§1)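 RAW 264.7 cells (DME, 10% FBS) pretreated with TSA 30 ng/ml for 1 h, then LPS 100 ng/ml for 30 min. Whole-cell lysates were immunoblotted with antibodies to phosphorylated and total forms of the MAPK in question.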

JNK1/2 = assay: Phosphorylation of JNK1/2 by immunoblot in RAW cells; assay type: cell-based, mouse; settings: RAW cells pretreated 30 ng/ml TSA 1 h, 100 ng/ml LPS 30 min
In short: as §1

Elk-1 = assay: Phosphorylation of Elk-1 by immunoblot in RAW cells; assay type: cell-based, mouse; settings: TSA 30 ng/ml 1 h and/or LPS 100 ng/ml 30 min
In short: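 RAW 264.7 cells grown in DME with 10% FBS were pretreated with TSA 30 ng/ml for 1 h, then given LPS 100 ng/ml for 30 min. Lysates were immunoblotted with phospho-specific antibodies to MAPK cascade members (phospho-MKK3/6, phospho-Elk-1).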

MKP-1 = MKP-1 acetylation, [3H]sodium acetate labelled RAW cells; assay type: cell-based, mouse; settings: [3H]sodium acetate 1 h, TSA 0.5 h, 100 ng/ml LPS 0–3 h
In short: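 RAW 264.7 cells metabolically labelled with [3H]sodium acetate for 1 h, plus TSA for 0.5 h, then LPS 100 ng/ml for 0–3 h. Lysates were immunoprecipitated with anti-MKP-1 and resolved by SDS-PAGE. Acetylation was detected by autoradiography; MKP-1 was immunoblotted as loading control.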

MKP-1-ERα and ERK1 = assay: MKP-1-ERα/ERK1 interaction by co-immunoprecipitation in HeLa cells; assay type: cell-based; settings: His6-ERK1, LPS and TSA 1 h
In short: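 HeLa cells in DME with 10% FBS were co-transfected by Lipofectamine 2000 with MKP-1(WT)-ERα or MKP-1(K57R)-ERα plus His6-ERK1. Fusion expression was induced with 200 nM 4-hydroxytamoxifen, then cells were treated with LPS and TSA for 1 h. Lysates were immunoprecipitated and immunoblotted with anti-ERα (MKP-1 tag) and anti-His6 (ERK1 tag).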

phospho-p38 = assay type: cell-based; settings: MKP-1 immunoprecipitated from RAW cells treated with LPS and TSA 4 h
In short: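 RAW 264.7 cells grown in DME with 10% FBS were treated with LPS plus TSA, or with control, for 4 h. Endogenous MKP-1 was immunoprecipitated from the lysates and incubated with recombinant phospho-p38 or phospho-ERK1. Remaining phosphorylation was detected by immunoblotting with phospho-p38 or phospho-ERK antibodies. The amount of phospho-substrate added was shown as an input lane.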

p38 = assay: Phospho-p38 in RAW cells with MKP-1 siRNA or control siRNA; assay type: cell-based, mouse
In short: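 RAW cells stably transfected with vectors encoding hairpin siRNA against MKP-1 nucleotides 67–85 or 743–761, or a control sequence, with separate clones isolated. Knockdown was confirmed by MKP-1 immunoblot. Clones were treated with LPS and TSA, and lysates were immunoblotted for NOS2 and MAPK family members, including phospho-p38.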

NOS2 [3] = assay: NOS2 expression in RAW cells with MKP-1 siRNA or control siRNA; assay type: cell-based, mouse; settings: LPS and TSA
In short: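 RAW 264.7 cells were stably transfected with vectors encoding siRNA hairpins against MKP-1 nucleotides 67–85 or 743–761, or with a control hairpin. Knockdown in the isolated clones was confirmed by MKP-1 immunoblot. Clones were treated with LPS and TSA, and lysates were immunoblotted for NOS2 and MAPK family members.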

WT mice = assay: LPS-induced mortality in WT mice; assay type: in vivo, mouse; settings: Fig. S4 B
MKP-1 KO mice = assay: LPS-induced mortality in MKP-1 KO mice; assay type: in vivo, mouse; settings: LPS 20 mg/kg; n = 5; P = 0.17 LPS vs. LPS with TSA
mouse liver = assay: LPS-induced liver inflammation, histology; assay type: in vivo; settings: hematoxylin and eosin
In short: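 Mice received saline (control) or TSA i.p. each day from day −2, then an i.p. LPS injection on day 0. Livers were harvested 2 h or 2 d after LPS, sectioned and stained with hematoxylin and eosin to assess leukocyte infiltration, edema and necrosis.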

TNF-α = assay: Serum TNF-α by ELISA in LPS-treated mice; assay type: in vivo, mouse; settings: TSA daily from day −2, LPS day 0, serum 2 h after LPS, n = 2 ± SD
IL-1β [4] = assay: Serum IL-1β by ELISA in LPS-treated mice; assay type: in vivo, mouse; settings: TSA daily from day −2, LPS day 0, serum 2 h after LPS, n = 2 ± SD
IL-1β [5] = assay: IL-1β in media of primary macrophages by ELISA; assay type: cell-based, mouse; settings: TSA and LPS, 4 h, n = 2 ± SD
In short: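 Primary peritoneal macrophages collected by PBS lavage from resting WT or MKP-1−/− mice, not thioglycolate-elicited; the mice were on a C57BL/6J background. Cells stimulated with TSA, LPS or both. After 4 h, TNF-α and IL-1β in the media were measured by ELISA; n = 2, mean ± SD.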

COX-2 and CXCL2 [6] = assay: Liver COX-2 and CXCL2 expression by RT-PCR; assay type: in vivo, mouse; settings: 4 h after LPS, n = 2
In short: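 Mice were dosed with TSA each day from day −2 and challenged with LPS on day 0. Liver RNA was harvested 4 h after LPS. RT-PCR was run for TNF-α and IL-1β, or for COX-2 and CXCL2, with two mice per group.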

Question: What does the source list for `CC(/C=C/C(=O)NO)=C\[C@@H](C)C(=O)c1ccc(N(C)C)cc1` [TSA, trichostatin A]?
Answer: NOS2 expression activated by TLR agonists (LPS, E. coli, PGN, dsRNA) (NOS2 [1]; TLR agonist 16 h, effect of TSA): inhibits expression of NOS2 activated by each of these four TLR activators; NOS2 steady-state protein levels (NOS2 [1]; TSA pretreatment 1 h, LPS 6 h): decreases NOS2 steady-state protein levels; COX-2 expression (COX-2 and CXCL2 [2]): slightly increases; CXCL2 expression (COX-2 and CXCL2 [2]): slightly increases; LPS activation of the NF-κB pathway (NF-κB pathway): does not affect LPS activation of the NF-κB pathway; LPS-triggered IκBα degradation (NF-κB pathway): slightly increases; LPS-triggered p65 nuclear translocation (NF-κB pathway): slightly increases; NF-κB transactivation of the NOS2 promoter (NF-κB pathway): slightly increases; κB-binding activity (NF-κB pathway): slightly increases; LPS-induced phosphorylation of ERK1/2 (ERK1/2): decreases; LPS-induced phosphorylation of JNK1/2 (JNK1/2): not JNK1/2; phosphorylation of Elk-1 (Elk-1): decreases phosphorylation of p38 and Elk-1; MKP-1 acetylation (MKP-1): increases MKP-1 acetylation; interaction of ERK1 and MKP-1 (WT vs mutant K57R) (MKP-1-ERα and ERK1): increases the interaction of ERK1 and WT, but not mutant, MKP-1 in cells; removal of phosphate from recombinant phospho-p38 by MKP-1 (phospho-p38): enhances the ability of MKP-1 to remove phosphate groups from recombinant phospho-p38; LPS-induced phospho-p38, control siRNA cells (p38; RAW cells expressing control hairpin RNA, LPS and TSA): limits this increase; effect of TSA on phospho-p38, MKP-1 siRNA cells (p38; RAW cells with siRNA of MKP-1, LPS and TSA): siRNA of MKP-1 blocks the effect of TSA; LPS-induced NOS2 expression, control vs MKP-1 siRNA cells (NOS2 [3]): decreases LPS-induced NOS2 expression in control cells, but not in cells with decreased MKP-1; mortality after LPS, dose response to TSA (WT mice): decreases mortality after LPS in a dose-responsive manner; mortality after LPS, effect of TSA, MKP-1 KO mice (MKP-1 KO mice): minimal and insignificant effect on mortality; also recorded: small protective effect on MKP-1^−/− mouse mortality; LPS-induced leukocyte infiltration / inflammation in liver (mouse liver; livers 2 h after LPS): decreases LPS-induced inflammation; LPS-induced hepatocyte edema and necrosis (mouse liver; livers 2 d after LPS): limits LPS-induced hepatocyte edema and necrosis; decrease of serum TNF-α, MKP-1−/− mice (TNF-α): 22%; decrease of serum IL-1β, MKP-1−/− mice (IL-1β [4]): 21%; decrease of IL-1β, MKP-1 KO macrophages (IL-1β [5]): 34%; decrease of IL-1β, WT macrophages (IL-1β [5]): 85%; COX-2 expression in liver (COX-2 and CXCL2 [6]): slightly increases; CXCL2 expression in liver (COX-2 and CXCL2 [6]): slightly increases
